B1: Osa-1-4 twister ribozyme (parent)
chain: CCGCCUAACACUGCCAAUGCCGGUCCCAAGCCCGGAUAAAAGUGGAGGGGGCGG

Variants of: B1
Test: self-cleavage, relative activity (ratio to wild type); higher = more cleavage; co-transcriptional
Outline: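 In vitro transcription at 37 °C for 2 h allowed the twister ribozyme to cleave itself as it was made. Its 54-nucleotide Oryza sativa template had been synthesised with 97 % wild-type base and 1 % of each other base at the 48 positions downstream of the cleavage site. A template-switching oligonucleotide was used for reverse transcription, followed by PCR amplification and deep sequencing. Whether reads carried upstream sequence set the cleavage status, and relative activity is the fraction cleaved normalised to wild type.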
Variant G45A G47U has a self-cleavage of 0.06.
Work on G45A G48A yielded a self-cleavage of 0.06.
With G45A G48C the self-cleavage was 0.04.
In the case of G45A G48U, the self-cleavage is reported as 0.05.
For G45A G49A, the self-cleavage was 0.05.
G45A G49C gave a self-cleavage of 0.05.
For G45A G49U, the self-cleavage was 0.04.
G45A G50A showed a self-cleavage of 0.23.
G45A G50C gave a self-cleavage of 0.06.
For G45A G50U, the self-cleavage was 0.13.
For G45A G51A, the self-cleavage was 0.12.
For G45A G51C, the self-cleavage was 0.06.
G45A G51U showed a self-cleavage of 0.07.
G45A G53A gave a self-cleavage of 0.09.
Work on G45A G53C yielded a self-cleavage of 0.05.
In the case of G45A G53U, the self-cleavage is reported as 0.07.
G45A G54A showed a self-cleavage of 0.15.
Variant G45A G54C has a self-cleavage of 0.1.
In the case of G45A G54U, the self-cleavage is reported as 0.34.
G45A U12A gave a self-cleavage of 0.09.
G45A U12C gave a self-cleavage of 0.09.
Variant G45A U12G has a self-cleavage of 0.07.
With G45A U18A the self-cleavage was 0.43.
With G45A U18C the self-cleavage was 0.29.
With G45A U18G the self-cleavage was 0.45.
Work on G45A U24A yielded a self-cleavage of 0.03.
For G45A U24C, the self-cleavage was 0.05.
G45A U24G gave a self-cleavage of 0.02.
In the case of G45A U37A, the self-cleavage is reported as 0.25.
Variant G45A U37C has a self-cleavage of 0.55.
Variant G45A U37G has a self-cleavage of 0.58.
Variant G45A U43A has a self-cleavage of 0.09.
Variant G45A U43C has a self-cleavage of 0.09.
Work on G45A U43G yielded a self-cleavage of 0.06.
For G45C, the self-cleavage was 0.06.
For G45C G47A, the self-cleavage was 0.05.
G45C G47C gave a self-cleavage of 0.05.
G45C G47U showed a self-cleavage of 0.05.
With G45C G48A the self-cleavage was 0.03.
G45C G48C showed a self-cleavage of 0.04.
Work on G45C G48U yielded a self-cleavage of 0.02.
Work on G45C G49A yielded a self-cleavage of 0.04.
G45C G49C gave a self-cleavage of 0.04.
For G45C G49U, the self-cleavage was 0.03.
G45C G50A showed a self-cleavage of 0.08.
G45C G50C gave a self-cleavage of 0.07.
Variant G45C G50U has a self-cleavage of 0.06.
G45C G51A showed a self-cleavage of 0.06.
G45C G51C gave a self-cleavage of 0.05.
Variant G45C G51U has a self-cleavage of 0.05.
G45C G53A gave a self-cleavage of 0.06.
With G45C G53C the self-cleavage was 0.05.
Work on G45C G53U yielded a self-cleavage of 0.06.
Work on G45C G54A yielded a self-cleavage of 0.08.
In the case of G45C G54C, the self-cleavage is reported as 0.07.
Work on G45C G54U yielded a self-cleavage of 0.17.
G45C U12A showed a self-cleavage of 0.06.
In the case of G45C U12C, the self-cleavage is reported as 0.05.
In the case of G45C U12G, the self-cleavage is reported as 0.05.
For G45C U18A, the self-cleavage was 0.06.
Work on G45C U18C yielded a self-cleavage of 0.1.
In the case of G45C U18G, the self-cleavage is reported as 0.09.
Variant G45C U24A has a self-cleavage of 0.04.
Work on G45C U24C yielded a self-cleavage of 0.02.
Work on G45C U24G yielded a self-cleavage of 0.01.
G45C U37A gave a self-cleavage of 0.05.
G45C U37C gave a self-cleavage of 0.08.
With G45C U37G the self-cleavage was 0.07.
Variant G45C U43A has a self-cleavage of 0.06.
Variant G45C U43C has a self-cleavage of 0.06.
Variant G45C U43G has a self-cleavage of 0.04.
For G45U, the self-cleavage was 0.17.
Variant G45U G47A has a self-cleavage of 0.04.
For G45U G47C, the self-cleavage was 0.04.
Work on G45U G47U yielded a self-cleavage of 0.06.
Work on G45U G48A yielded a self-cleavage of 0.04.
Work on G45U G48C yielded a self-cleavage of 0.04.
G45U G48U showed a self-cleavage of 0.04.
Work on G45U G49A yielded a self-cleavage of 0.04.
Work on G45U G49C yielded a self-cleavage of 0.02.
For G45U G49U, the self-cleavage was 0.04.
With G45U G50A the self-cleavage was 0.12.
G45U G50C gave a self-cleavage of 0.07.
Work on G45U G50U yielded a self-cleavage of 0.09.
G45U G51A gave a self-cleavage of 0.08.
Work on G45U G51C yielded a self-cleavage of 0.04.
G45U G51U gave a self-cleavage of 0.05.
Variant G45U G53A has a self-cleavage of 0.07.
Variant G45U G53C has a self-cleavage of 0.03.
For G45U G53U, the self-cleavage was 0.05.
Variant G45U G54A has a self-cleavage of 0.1.
With G45U G54C the self-cleavage was 0.06.
Work on G45U G54U yielded a self-cleavage of 0.2.
In the case of G45U U12A, the self-cleavage is reported as 0.06.
Work on G45U U12C yielded a self-cleavage of 0.06.
With G45U U12G the self-cleavage was 0.07.
Variant G45U U18A has a self-cleavage of 0.14.
Variant G45U U18C has a self-cleavage of 0.14.
Work on G45U U18G yielded a self-cleavage of 0.19.
In the case of G45U U24A, the self-cleavage is reported as 0.04.
With G45U U24C the self-cleavage was 0.04.
G45U U24G gave a self-cleavage of 0.02.
With G45U U37A the self-cleavage was 0.09.
In the case of G45U U37C, the self-cleavage is reported as 0.17.
Work on G45U U37G yielded a self-cleavage of 0.21.
Work on G45U U43A yielded a self-cleavage of 0.06.
Variant G45U U43C has a self-cleavage of 0.06.
With G45U U43G the self-cleavage was 0.06.
In the case of A46C, the self-cleavage is reported as 0.09.
For A46C A7C, the self-cleavage was 0.03.
In the case of A46C A7G, the self-cleavage is reported as 0.04.
In the case of A46C A7U, the self-cleavage is reported as 0.02.
In the case of A46C A8C, the self-cleavage is reported as 0.03.
A46C A8G showed a self-cleavage of 0.02.
Variant A46C A8U has a self-cleavage of 0.03.
A46C C9A showed a self-cleavage of 0.03.
With A46C C9G the self-cleavage was 0.05.
Variant A46C C9U has a self-cleavage of 0.02.
A46C C11A showed a self-cleavage of 0.04.
Work on A46C C11G yielded a self-cleavage of 0.03.
In the case of A46C C11U, the self-cleavage is reported as 0.05.
A46C C14A gave a self-cleavage of 0.02.
With A46C C14G the self-cleavage was 0.03.
For A46C C14U, the self-cleavage was 0.03.
Variant A46C C15A has a self-cleavage of 0.03.
Variant A46C C15G has a self-cleavage of 0.04.
A46C C15U gave a self-cleavage of 0.04.
A46C C20A showed a self-cleavage of 0.04.
A46C C20G showed a self-cleavage of 0.03.
Variant A46C C20U has a self-cleavage of 0.07.
Variant A46C C21A has a self-cleavage of 0.06.
For A46C C21G, the self-cleavage was 0.03.
A46C C21U gave a self-cleavage of 0.06.
A46C C25A gave a self-cleavage of 0.03.
In the case of A46C C25G, the self-cleavage is reported as 0.02.
In the case of A46C C25U, the self-cleavage is reported as 0.05.
Variant A46C C26A has a self-cleavage of 0.02.
With A46C C26G the self-cleavage was 0.02.
With A46C C26U the self-cleavage was 0.05.
With A46C C27A the self-cleavage was 0.03.
Work on A46C C27G yielded a self-cleavage of 0.01.
Variant A46C C27U has a self-cleavage of 0.04.
In the case of A46C C31A, the self-cleavage is reported as 0.01.
A46C C31G gave a self-cleavage of 0.02.
Work on A46C C31U yielded a self-cleavage of 0.04.
A46C C32A gave a self-cleavage of 0.03.
With A46C C32G the self-cleavage was 0.03.
With A46C C32U the self-cleavage was 0.04.
Variant A46C C33A has a self-cleavage of 0.04.
A46C C33G gave a self-cleavage of 0.02.
A46C C33U showed a self-cleavage of 0.03.
A46C C52A gave a self-cleavage of 0.07.
A46C C52G showed a self-cleavage of 0.09.
Variant A46C C52U has a self-cleavage of 0.08.
In the case of A46C G13A, the self-cleavage is reported as 0.02.
Work on A46C G13C yielded a self-cleavage of 0.01.
In the case of A46C G13U, the self-cleavage is reported as 0.01.
Work on A46C G19A yielded a self-cleavage of 0.05.
A46C G19C gave a self-cleavage of 0.02.
Work on A46C G19U yielded a self-cleavage of 0.04.
Work on A46C G22A yielded a self-cleavage of 0.06.
With A46C G22C the self-cleavage was 0.03.
A46C G22U showed a self-cleavage of 0.04.
Variant A46C G23A has a self-cleavage of 0.04.
Variant A46C G23C has a self-cleavage of 0.02.
Work on A46C G23U yielded a self-cleavage of 0.03.
Variant A46C G30A has a self-cleavage of 0.01.
